Data on five compounds can be found in ChEMBL document CHEMBL3779892, “Increasing the binding affinity of VEGFR-2 inhibitors by extending their hydrophobic interaction with the active site: Design, synthesis and biological evaluation of 1-substituted-4-(4-methoxybenzyl)phthalazine derivatives” (Eur J Med Chem, 2016).

Series [1] in a line: Growth inhibition of human UACC62 cells at 10 uM after 48 hrs by sulforhodamine B assay. The class given is functional. To be noted: UACC-62, 48 h, read-out: GI. In a few lines:
(§1)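 NCI-60 panel, adherent cells grown in RPMI 1640 with 5% FBS and 2 mM L-glutamine, plated at 5000–40,000 cells/well and preincubated 24 h at 37 °C, 5% CO2. 10 µM final compound from DMSO stock, triplicate wells, 48 h. Fixed with cold TCA (10% final, 60 min, 4 °C) and stained with 0.4% SRB. Absorbance read at 515 nm; growth calculated against time-zero and control wells.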

The nature of series [2]: Growth inhibition of human COLO205 cells at 10 uM after 48 hrs by sulforhodamine B assay. The class given is functional. The following applies: COLO 205, 48 h, read-out: GI. The method, boiled down:
(§2)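 Run at NCI on the 60-line panel. Cells grown in RPMI 1640 with 5% FBS and 2 mM L-glutamine, plated at 5000–40,000 cells/well by doubling time, and held 24 h at 37 °C before dosing. Drug (DMSO stock) given at a single final 10 µM in triplicate wells for 48 h. Adherent cells fixed with cold TCA (10% final), suspension cells with 16% TCA. SRB stain read at 515 nm. Percent growth from Tz, C and Ti.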

Series [3] can be described thus: Growth inhibition of human SKOV3 cells at 10 uM after 48 hrs by sulforhodamine B assay. To be noted: SK-OV-3, 48 h, read-out: GI. The class given is functional. The method, boiled down:
as §2

A short description of series [4]: Growth inhibition of human SF268 cells at 10 uM after 48 hrs by sulforhodamine B assay. Format: functional. The following applies: SF-268, 48 h, read-out: GI. In a few lines:
as §2

The nature of series [5]: Growth inhibition of human RXF393 cells at 10 uM after 48 hrs by sulforhodamine B assay. To be noted: RXF 393, 48 h, read-out: GI. The class given is functional. The method, boiled down:
as §2

In series [6] the test system is Malme-3M. The series is described as follows: Growth inhibition of human MALME-3M cells at 10 uM after 48 hrs by sulforhodamine B assay. The class given is functional. The following applies: read-out: GI. The method, boiled down:
as §2

Series [7] concerns U-251. The series is described as follows: Growth inhibition of human U251 cells at 10 uM after 48 hrs by sulforhodamine B assay. The class given is functional. The following applies: U-251, 48 h, read-out: GI. The method, boiled down:
as §1

The nature of series [8]: Growth inhibition of human OVCAR3 cells at 10 uM after 48 hrs by sulforhodamine B assay. Format: functional. To be noted: OVCAR-3, 48 h, read-out: GI. The method, boiled down: as §2
The subject of series [9] is SR. Put plainly: Growth inhibition of human SR cells at 10 uM after 48 hrs by sulforhodamine B assay. The class given is functional. The following applies: read-out: GI. In a few lines:
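NCI-60 screen. Cells were grown in RPMI 1640 with 5% FBS and 2 mM L-glutamine, plated at 5000–40,000 cells/well and held 24 h at 37 °C, 5% CO2. Single 10 µM final dose from DMSO stock, triplicate wells, 48 h. Settled cells were fixed with 80% TCA (16% final) and stained with 0.4% SRB. Dye was solubilized in 10 mM Tris and read at 515 nm. Growth was calculated against time-zero and untreated wells.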

Series [10] in a line: Growth inhibition of human IGROV1 cells at 10 uM after 48 hrs by sulforhodamine B assay. The class given is functional. The following applies: IGROV-1, 48 h, read-out: GI. The method, boiled down:
as §2

Series [11] can be described thus: Growth inhibition of human SW620 cells at 10 uM after 48 hrs by sulforhodamine B assay. The class given is functional. The following applies: SW-620, 48 h, read-out: GI. The method, boiled down:
as §1

Series [12] in a line: Growth inhibition of human HCC2998 cells at 10 uM after 48 hrs by sulforhodamine B assay. Format: functional. To be noted: HCC 2998, 48 h, read-out: GI. The method, boiled down:
as §2

Series [13] concerns SK-MEL-5. Put plainly: Growth inhibition of human SK-MEL-5 cells at 10 uM after 48 hrs by sulforhodamine B assay. The class given is functional. To be noted: SK-MEL-5, 48 h, read-out: GI. In a few lines:
as §2

The nature of series [14]: Growth inhibition of human HCT116 cells at 10 uM after 48 hrs by sulforhodamine B assay. The class given is functional. To be noted: HCT-116, 48 h, read-out: GI. The method, boiled down:
as §2

Series [15] is described as follows: Growth inhibition of human BT549 cells at 10 uM after 48 hrs by sulforhodamine B assay. The class given is functional. To be noted: BT-549, 48 h, read-out: GI. In a few lines:
as §2

The nature of series [16]: Growth inhibition of human MOLT4 cells at 10 uM after 48 hrs by sulforhodamine B assay. Format: functional. The following applies: MOLT-4, 48 h, read-out: GI. The method, boiled down: as §2
The nature of series [17]: Growth inhibition of human HCT15 cells at 10 uM after 48 hrs by sulforhodamine B assay. The following applies: HCT-15, 48 h, read-out: GI. The class given is functional. In a few lines: as §2
Series [18] has as its system ACHN. Put plainly: Growth inhibition of human ACHN cells at 10 uM after 48 hrs by sulforhodamine B assay. The class given is functional. To be noted: read-out: GI. In a few lines:
as §2

The nature of series [19]: Growth inhibition of human HOP92 cells at 10 uM after 48 hrs by sulforhodamine B assay. Format: functional. The following applies: HOP-92, 48 h, read-out: GI. The method, boiled down: as §2
In series [20] the test system is 786-0. Put plainly: Growth inhibition of human 786-0 cells at 10 uM after 48 hrs by sulforhodamine B assay. Format: functional. The following applies: 786-0, 48 h, read-out: GI. In a few lines: as §2
Series [21] has as its system NCI-H226. The series is described as follows: Growth inhibition of human NCI-H226 cells at 10 uM after 48 hrs by sulforhodamine B assay. Format: functional. To be noted: NCI-H226, 48 h, read-out: GI. The method, boiled down:
as §2

The target of series [22] is serum albumin (Bos taurus, UniProt P02769). Put plainly: Binding affinity to bovine serum albumin at pH 7.4 at 25 degC by equilibrium dialysis method. The following applies: cattle, read-out: PB (converted). The class given is ADME.
Chain of serum albumin (P02769 whole entry): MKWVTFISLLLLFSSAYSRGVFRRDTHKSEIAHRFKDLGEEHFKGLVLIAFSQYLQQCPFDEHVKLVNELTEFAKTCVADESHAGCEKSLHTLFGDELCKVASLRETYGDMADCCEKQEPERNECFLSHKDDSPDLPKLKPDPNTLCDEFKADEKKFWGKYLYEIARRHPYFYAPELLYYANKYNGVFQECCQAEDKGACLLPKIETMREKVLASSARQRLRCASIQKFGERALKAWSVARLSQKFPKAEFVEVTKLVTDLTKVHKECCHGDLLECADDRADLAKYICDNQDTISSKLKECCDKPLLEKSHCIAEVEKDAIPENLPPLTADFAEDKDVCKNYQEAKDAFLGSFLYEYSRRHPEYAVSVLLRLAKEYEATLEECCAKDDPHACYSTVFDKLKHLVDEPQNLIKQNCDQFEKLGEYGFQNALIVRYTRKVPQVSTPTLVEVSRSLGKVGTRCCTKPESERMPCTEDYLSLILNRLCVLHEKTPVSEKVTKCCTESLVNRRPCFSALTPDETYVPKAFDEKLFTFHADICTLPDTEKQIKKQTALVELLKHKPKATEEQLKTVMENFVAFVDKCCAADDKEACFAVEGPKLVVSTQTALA

Turning to `COc1ccc(Cc2nnc(Nc3ccc(NC(=O)Nc4cccc(Cl)c4)cc3)c3ccccc23)cc1`, the inhibition of growth at 10 µM in series [1] was below 30%; in series [2], below 30%; in [3], below 30%; in [4], below 30%; in series [5], 40%; in [6] it was below 30%. The inhibition of growth at 10 µM in series [7], in series [8], in [9], in series [10], in series [11] and in series [12] was below 30% in each case. In addition, the inhibition of growth at 10 µM was below 30% in [13]; 37% in series [14]; below 30% in series [15]; below 30% in series [16]; below 30% in [17]; 39% in series [18]. Besides, the inhibition of growth at 10 µM in series [19] is below 30%; in [20] it was 35%; in series [21], below 30%.
As for `COc1ccc(Cc2nnc(Nc3ccc(NC(=O)Nc4ccc(OC)cc4)cc3)c3ccccc23)cc1`, the inhibition of growth at 10 µM in series [1] was below 30%; in series [2], below 30%; in series [3] it was below 30%; in [4], below 30%; in series [5], 100%; in series [6], 31%. Besides, the inhibition of growth at 10 µM in series [7] is 49%; in [8], below 30%; in [9] it was 39%; in [10], below 30%; in [11], below 30%; in series [12], below 30%. The inhibition of growth at 10 µM in series [13] was below 30%; in [14] it was 34%; in series [15] it was 31%; in series [16] it was 47%; in series [17], 39%; in series [18], 32%. Also, the inhibition of growth at 10 µM was below 30% in [19], 63% in series [20] and below 30% in [21]. In addition, the fraction unbound in [22] is 0.921.
As to `COc1ccc(Cc2nnc(Nc3ccc(NC(=O)Nc4cccc(OC)c4)cc3)c3ccccc23)cc1`, the inhibition of growth at 10 µM was below 30% in series [1]; below 30% in series [2]; below 30% in series [3]; below 30% in [4]; 50% in series [5]; below 30% in [6]. Moreover, the inhibition of growth at 10 µM in series [7] is 32%; in series [8], below 30%; in [9], below 30%; in series [10], below 30%; in series [11], below 30%; in series [12], below 30%. Further, the inhibition of growth at 10 µM in [13], in series [14], in series [15], in series [16], in [17] and in series [18] was below 30% each time. The inhibition of growth at 10 µM in [19] was below 30%; in series [20], 42%; in series [21], below 30%.
Take `COc1ccc(Cc2nnc(Nc3ccc(NC(=O)Nc4ccc(Cl)c(C(F)(F)F)c4)cc3)c3ccccc23)cc1`: the inhibition of growth at 10 µM in [1] is below 30%; in [2], 30%; in series [3] it was 38%; in [4], below 30%; in series [5], 72%; in series [6] it was below 30%. In addition, the inhibition of growth at 10 µM is 51% in [7]; 78% in series [8]; 40% in series [9]; 53% in series [10]; below 30% in [11]; below 30% in [12]. For the same compound, the inhibition of growth at 10 µM in series [13] is 36%; in [14] it was 53%; in [15] it was below 30%; in [16], 50%; in [17], 40%; in series [18] it was 50%. Besides, the inhibition of growth at 10 µM in [19] was below 30%; in series [20], 62%; in series [21], below 30%.
Consider `COc1ccc(Cc2nnc(Nc3ccc(NC(=O)Nc4ccc(Cl)cc4)cc3)c3ccccc23)cc1`, for which the inhibition of growth at 10 µM in series [1] was below 30%; in series [2], below 30%; in series [3] it was below 30%; in [4], below 30%; in series [5] it was 79%; in series [6], below 30%. In addition, the inhibition of growth at 10 µM in [7] is 48%; in [8] it was below 30%; in series [9] it was 40%; in series [10], below 30%; in [11] it was below 30%; in series [12] it was below 30%. For the same compound, the inhibition of growth at 10 µM was below 30% in series [13]; 42% in series [14]; 37% in series [15]; 44% in series [16]; 41% in [17]; 46% in series [18]. Also, the inhibition of growth at 10 µM in series [19] was below 30%; in [20] it was 58%; in series [21], below 30%.
